Hep lipid drop = inhibitors of hepatocyte lipid droplet formation, primary screen, imaging, high-throughput imaging, BODIPY stain. inhibition, % at 6.5 µM. AID 1656, 2009. 240,000 tested, 0.4% active. AML12 mouse hepatocytes, oleate lipid droplets;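 active means lipid droplet intensity inhibited by at least 50%, with more than 500 cells counted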
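Assay system: AML12 hepatocytes (mouse) / Also added: 100 µM oleic acid challenge / Times: overnight treatment with compound plus oleate / Detection: high-content imaging of BODIPY-stained droplets and DAPI nuclei / Evaluation: % inhibition of lipid droplet signal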
DTT redox prof = compounds producing H2O2 with reducing agent – biochemical, NIH compound library profiling, artefact control for MLSCN library redox annotation, primary screen; AID 878, 2007; DTT-dependent redox cycling H2O2, phenol red/HRP absorbance; 100% = 100 µM peroxide control, 0% = buffer; activation, % at 10 µM; 200,000 tested, 0.03% active;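 active means activation of at least 50% relative to the plate's high and low controls in the primary single-dose screen; inactive means activation below 50%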;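 further: compound incubated with DTT at 0.8 mM final as the reducing agent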
Lmaj promast = Leishmania major promastigote growth inhibition, primary screen | inhibition, % at 10 µM | 200,000 tested, 9% active | Leishmania major promastigotes, resazurin fluorescence viability; in the data active means inhibition above about 50%;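 further: promastigotes grown with compound for 44 hours at 28 °C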
T cruzi repl = inhibitors of intracellular T. cruzi growth, primary screen, luminescence, NIH3T3 host cells; T. cruzi beta-gal in NIH3T3, 90 h; inhibition, % (test concentration not listed); 300,000 tested, 1.4% active;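 active means mean inhibition across valid replicates above about 55%, limit read from the data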;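 further: signal also drops with host cell toxicity which is not excluded here; 0% = plate median of DMSO wells and 100% = zero luminescence signal; higher percent means less beta-gal luminescence so fewer parasites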
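Material: NIH/3T3 host cells with β-galactosidase reporter T. cruzi; Input: 5,000 host fibroblasts per well; Medium: DMEM, 2% fetal bovine serum; Compound: 50 nL DMSO compound solution per well; Schedule: 3 h host attachment, then at least 90 h co-culture; Detection: luminescent β-galactosidase signal after 60 min lysis.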
MPTP inh = mitochondrial permeability transition pore inhibitors, primary screen, biochemical, isolated mouse mitochondria, absorbance; Ca2+ swelling absorbance, 30 min; inhibition, % at 10 µM; 360,000 tested, 1.4% active; AID 602449, 2012;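 active means inhibition of 50% or more, scaled per plate between neutral and stimulator controls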;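 further: 0% = DMSO wells given calcium and 100% = 1 mM EGTA wells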
Active calls of the source: *. The full list was thinned out, with hits kept by preference.

Screening COc1cccc(CN2CCN(C3CCN(c4ccccc4F)CC3)CC2CCO)c1 (configuration not stated) returned Hep lipid drop -18, DTT redox prof 0, Lmaj promast 95*, T cruzi repl 43 and MPTP inh 1.
Screening OC(CNCc1ccncc1)c1ccccc1 (configuration not stated) returned T cruzi repl -3 and MPTP inh -1.
`Cc1ccccc1-n1c(C)nnc1SCC(=O)N1CCc2ccccc2C1` gave Hep lipid drop -8, DTT redox prof 0, Lmaj promast 50*, T cruzi repl -2 and MPTP inh 0.
CCOc1ccc(C2/C(=C(/O)c3ccc(S(=O)(=O)N4CCCCC4)cc3)C(=O)C(=O)N2CCCOC)cc1OC (configuration not stated) was read as Hep lipid drop -4, T cruzi repl inconclusive and MPTP inh 0.
`Cc1cccc(NC(=O)COC(=O)Cc2cccs2)c1C` gave T cruzi repl -6 and MPTP inh 0.
For CCOC(=O)CN1C(=O)N[C@@H](CCc2ccccc2)[C@H](C(C)=O)[C@H]1C the results were T cruzi repl -6 and MPTP inh 0.
Screening COc1cc(CC(=O)Nc2ccc3c(c2)CCC3)cc(OC)c1OC returned Hep lipid drop -13, Lmaj promast 89*, T cruzi repl -22 and MPTP inh 13.
`COc1cc(CNC23CC4CC(CC(C4)C2)C3)ccc1OCc1ccccc1` gave Hep lipid drop 13, DTT redox prof 0, Lmaj promast 79*, T cruzi repl 34 and MPTP inh 3.
CCc1ccc(C(=O)COC(=O)CCc2nc3ccccc3c(=O)[nH]2)cc1 was read as Hep lipid drop 8, DTT redox prof 0, Lmaj promast -5, T cruzi repl -20 and MPTP inh 0.
Cc1cc(Cl)ccc1NC(=S)N1CCN(Cc2ccc3c(c2)OCO3)CC1 was read as Hep lipid drop 1, DTT redox prof -1, Lmaj promast 87*, T cruzi repl 3 and MPTP inh 1.
`CC(C)(C)C(=O)c1c(N)[nH]c(C(=O)c2ccccc2)c1-c1ccccc1Br` gave MPTP inh 2.
Screening O=C(NCCN1CCOCC1)c1cnn2c(-c3ccccc3)cc(-c3ccccc3)nc12 returned DTT redox prof 3, Lmaj promast 99*, T cruzi repl 20 and MPTP inh -1.
O=C1c2cccc(O)c2C(=O)c2c(O)cc(CO)cc21 was read as T cruzi repl -11.
COc1ccccc1-c1nnc(Sc2nc([N+](=O)[O-])nn2C)o1 was read as Hep lipid drop 12, DTT redox prof 0, Lmaj promast 97*, T cruzi repl 58* and MPTP inh -1.
For C/C(CC(=O)Nc1ccc(Cl)c(Cl)c1)=N\NC(N)=S the results were DTT redox prof -8, Lmaj promast 62*, T cruzi repl 1 and MPTP inh 0.
For O=C(Cc1cccs1)Nc1ccccc1-c1nc2ccccc2[nH]1 the results were Hep lipid drop -9 and T cruzi repl 8.
Screening Nc1nc2ccccc2n1/N=C/c1ccc([N+](=O)[O-])s1 returned Hep lipid drop -3, DTT redox prof 0, Lmaj promast 100*, T cruzi repl 50 and MPTP inh -3.
CCNC(=O)C1(C)CCN(C(=O)c2ccc(-c3ccccc3)cc2)C1 (configuration not stated) was read as MPTP inh 0.
`Cc1ccc(NC(=S)NCc2cccs2)cc1` gave Hep lipid drop 9, DTT redox prof 0, Lmaj promast 8, T cruzi repl -28 and MPTP inh 0.
Screening CCOC(=O)C1(Cc2ccc(Cl)cc2)CCN(CCCn2cccn2)CC1 returned Hep lipid drop -1, DTT redox prof 0, Lmaj promast 85* and MPTP inh -2.
For Cc1ccc(/C=N/NS(=O)(=O)c2ccc([N+](=O)[O-])cc2)o1 the results were Hep lipid drop 7, DTT redox prof 0, Lmaj promast -6, T cruzi repl 1 and MPTP inh 1.
Screening Cc1ccc(S(=O)(=O)Nc2ccc(O)c3ccccc23)c(C)c1 returned T cruzi repl 1 and MPTP inh 1.
COc1cccc2[nH]c3c(N4CCN(Cc5ccc6c(c5)OCO6)CC4)ncnc3c12 was read as DTT redox prof 2, Lmaj promast 89* and T cruzi repl 52.
For CCCS(=O)(=O)NC(=O)C1(C)CCN(C(=O)COc2ccccc2)C1 (configuration not stated) the results were MPTP inh -1.
For O=C(c1ccco1)N1CCN(Cc2nc(Cc3ccccc3)no2)CC1 the results were Hep lipid drop -9, DTT redox prof 0, Lmaj promast -4, T cruzi repl 1 and MPTP inh -1.
`O=[N+]([O-])c1ccc(Nc2ccc(F)cc2)nc1` gave Hep lipid drop 5, DTT redox prof 0, Lmaj promast 1, T cruzi repl -3 and MPTP inh 18.
Cc1ccc(CSCC(=O)N(C)CC(=O)Nc2ccccc2C(F)(F)F)cc1 was read as T cruzi repl -15 and MPTP inh 0.
Cn1c(-c2c(N)n(CCc3ccccc3)c3nc4ccccc4nc23)nc2ccccc21 was read as Hep lipid drop -12, DTT redox prof 0, Lmaj promast 100*, T cruzi repl 52 and MPTP inh 2.
`COc1ccc(C(=O)NCCS(=O)(=O)N2CCN(Cc3ccccc3)CC2)cc1` gave T cruzi repl 2 and MPTP inh -1.
For COc1ccc(-n2c3c(cc(C(=O)NCc4ccco4)c2=O)C(=O)CC(C)(C)C3)cc1 the results were Hep lipid drop -6, DTT redox prof 0, Lmaj promast 55*, T cruzi repl 44 and MPTP inh -2.
`CCC1CCCCN1Cc1ccc(CNS(=O)(=O)c2ccc3c(c2)oc(=O)n3C)o1` (configuration not stated) gave DTT redox prof -3, Lmaj promast 98*, T cruzi repl 12 and MPTP inh 3.
Screening CCOC(=O)C1CCCN(CCC(=O)Nc2ccc(Br)c(C)c2)C1 (configuration not stated) returned Hep lipid drop -15, T cruzi repl -3 and MPTP inh 0.
For CC(=O)Nc1cccc(N)c1 the results were MPTP inh -1.

Compound activity deposited in PubChem BioAssay by several laboratories.
